An excerpt weighted towards active compounds, which were near 1.3% of everything screened.
NSD2 inh: inhibitors of human histone methyltransferase NSD2; NSD2 peptide methylation, AlphaScreen, 120 min; inhibition, % at 12.5 µM; 310,000 tested, 0.54% active; in the data active means inhibition above about 50%
Target sequence (O96028 whole entry, looked up): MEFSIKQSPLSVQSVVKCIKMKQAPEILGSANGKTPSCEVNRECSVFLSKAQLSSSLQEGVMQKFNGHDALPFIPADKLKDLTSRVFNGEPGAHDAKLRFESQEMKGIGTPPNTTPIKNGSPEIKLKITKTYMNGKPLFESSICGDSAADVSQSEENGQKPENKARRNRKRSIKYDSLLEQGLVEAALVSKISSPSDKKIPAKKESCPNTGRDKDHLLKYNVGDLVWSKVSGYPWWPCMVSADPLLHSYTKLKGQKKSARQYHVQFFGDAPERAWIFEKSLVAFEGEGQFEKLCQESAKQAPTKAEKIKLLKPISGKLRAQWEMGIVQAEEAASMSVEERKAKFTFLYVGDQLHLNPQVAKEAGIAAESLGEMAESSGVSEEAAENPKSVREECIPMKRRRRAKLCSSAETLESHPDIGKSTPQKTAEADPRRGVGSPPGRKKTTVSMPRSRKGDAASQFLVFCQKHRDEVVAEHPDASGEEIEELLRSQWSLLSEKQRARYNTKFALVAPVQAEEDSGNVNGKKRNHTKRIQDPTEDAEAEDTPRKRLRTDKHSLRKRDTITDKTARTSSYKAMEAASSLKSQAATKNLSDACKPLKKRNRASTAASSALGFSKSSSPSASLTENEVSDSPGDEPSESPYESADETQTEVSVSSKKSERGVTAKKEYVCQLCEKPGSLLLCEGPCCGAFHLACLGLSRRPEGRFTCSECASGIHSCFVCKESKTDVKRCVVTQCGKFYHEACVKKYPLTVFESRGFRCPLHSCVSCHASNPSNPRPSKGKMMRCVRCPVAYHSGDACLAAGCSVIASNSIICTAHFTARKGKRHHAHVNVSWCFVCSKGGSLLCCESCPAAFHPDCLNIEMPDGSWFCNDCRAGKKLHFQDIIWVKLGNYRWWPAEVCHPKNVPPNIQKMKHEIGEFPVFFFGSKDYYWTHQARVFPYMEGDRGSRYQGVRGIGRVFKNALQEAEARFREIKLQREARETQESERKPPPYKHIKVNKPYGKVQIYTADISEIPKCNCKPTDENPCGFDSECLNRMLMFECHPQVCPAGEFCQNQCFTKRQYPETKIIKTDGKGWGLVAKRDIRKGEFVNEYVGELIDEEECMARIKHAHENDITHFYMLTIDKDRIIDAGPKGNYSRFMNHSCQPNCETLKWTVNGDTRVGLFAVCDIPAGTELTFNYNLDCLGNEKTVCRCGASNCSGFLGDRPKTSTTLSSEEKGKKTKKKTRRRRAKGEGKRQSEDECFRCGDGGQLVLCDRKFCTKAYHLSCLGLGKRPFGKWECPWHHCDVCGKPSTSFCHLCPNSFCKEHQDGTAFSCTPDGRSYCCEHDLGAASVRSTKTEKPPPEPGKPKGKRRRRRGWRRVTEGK
Casp6 inh: blocks human caspase-6 cleavage activity. inhibition, % at 12.5 µM. 350,000 tested, 0.53% active. purified caspase-6, Z-VEID-R110 cleavage fluorescence. P55212;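 active means mean inhibition across replicates at least about 35%, with every replicate also reaching that limit, limit read from the data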
TDP2 absorb: blocks human TDP2 phosphodiesterase activity | recombinant TDP2, T5PNP hydrolysis, p-nitrophenol absorbance 415 nm | inhibition, % at 12.8 µM | 370,000 tested, 0.34% active | AID 720702;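 active means inhibition above the mean of all tested compounds plus 3 SD, set per campaign, cut at about 25% in these data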
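Assay system: recombinant human TDP2 / Reagent: T5PNP substrate at 5 mM, a TopII-DNA adduct mimic / Measured by: epi absorbance from released p-nitrophenol / Evaluation: % inhibition relative to enzyme-containing and enzyme-free wells / Control set: enzyme-free and DMSO wells / Replicates: each compound tested once, singlicate / Schedule: enzyme reaction with compound for 2 h at 37 °C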
UCH37 DUB inh: human UCH37 deubiquitinating enzyme inhibition. Q9Y5K5. purified proteasome/UCH37, Ub-AMC cleavage fluorescence. inhibition, % (test concentration not listed). 330,000 tested, 0.33% active. AID 588478;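 active means mean inhibition over replicate wells above about 20%, limit read from the data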
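Signal – fluorescence, ex 355 nm, em 460 nm · System – Proteasome-bound UCH37 · Input – 0.15 nM proteasome as dispensed · Timing – 30 min preincubation with enzyme, 25 min cleavage at room temperature · Read-out basis – percent inhibition of cleavage signal versus uninhibited and no-proteasome wells · Medium – Tris-HCl pH 7.4 with ATP-MgCl2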
LEDGF integ inh: blocks HIV-1 LEDGF/p75-dependent DNA integration | 370,000 tested, 0.64% active | TR-FRET IN-LEDGF/p75 DNA integration, Eu/Cy5 | inhibition, % at 3.7 µM | AID 743269;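 active means inhibition above the screen-wide mean plus 3 SD, cut at about 13% in these data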;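 further: signal is the Cy5 over europium emission ratio at 671 and 618 nm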
Alpha artifact: counter-screen for NSD2 inhibitors: AlphaScreen artifacts. AlphaScreen artifact counterscreen, preloaded methylated H4 peptide. AC35, µM (highest dose often 10 µM). 1,500 tested, 9.4% active. shares compounds with NSD2 inh; call rule not given here
Numbers stand for hits; i = inactive; nt = no result given.

SMILES | NSD2 inh | Casp6 inh | TDP2 absorb | UCH37 DUB inh | LEDGF integ inh | Alpha artifact
CSCCC(NC(=O)c1ccccc1Cl)C(=O)NCC(c1ccc(F)cc1)N1CCOCC1 (configuration not stated) | 140.7 | i | i | i | i | i
CC(=NNC(=O)c1ccoc1C)c1ccccc1O | nt | nt | nt | i | nt | nt
Cn1c(NNC(=O)c2c(F)cccc2F)cc(=O)n(C)c1=O | 62 | i | i | i | i | i
O=C(CC1(O)C(=O)Nc2cc(Cl)cc(Cl)c21)c1ccncc1 (configuration not stated) | 96.7 | nt | i | i | i | i
CN1C(=O)C(=O)/C(=C(/O)c2ccccc2)C1c1ccccc1 (configuration not stated) | 58.9 | i | i | i | i | i
CON=CNC(=O)Cc1cn(-c2ncc(C(F)(F)F)cc2Cl)c2ccccc12 | nt | nt | nt | i | nt | nt
O=C(COc1ccccc1)NS(=O)(=O)c1ccc(Cl)cc1 | i | i | i | i | i | nt
COc1ccc(/C(O)=C2/C(=O)C(=O)N(CC3CCCO3)C2c2cccc(OC)c2)cc1 (configuration not stated) | i | i | i | i | i | nt
CCOc1ccc2[nH]c3c(NCCN(CC)CC)ncnc3c2c1 | 103 | i | i | i | i | i
O=C(Cn1cnc2c(NCc3ccccc3)ncnc21)NCc1ccccn1 | nt | i | i | i | i | nt
O=[N+]([O-])c1ccc(NN=C/C=C/c2ccco2)cc1 | nt | nt | nt | i | nt | nt
O=C(NCc1ccco1)c1scc2c1OCCO2 | 90 | nt | i | i | i | i
CC(=O)c1c(C)[nH]c(C(=O)Nc2ccc(C)cc2Br)c1C | 71.8 | i | i | i | i | i
Cc1ccc(C(=O)NN=c2oc3ccccc3cc2C(N)=O)cc1 | nt | nt | nt | i | nt | nt
O=C(O)COc1ccc(/C=N/n2c(COc3ccccc3)nc3ccccc3c2=O)cc1 | i | i | i | nt | i | nt
COc1cc(Br)cc(Br)c1OCC(=O)NN=Cc1c(C)n(C)n(-c2ccccc2)c1=O | nt | nt | nt | i | nt | nt
CCN1C(=O)/C(=C\N(C)C)SC1=NS(=O)(=O)c1ccccc1 | nt | nt | nt | i | nt | nt
O=C(O)c1ccc2c(c1)C(=O)N(c1cccc(C(=O)/C=C/c3ccccc3)c1)C2=O | 88.9 | i | i | i | i | i
CC(=NNC(=O)CNC(=O)c1cccs1)c1ccc(Cl)cc1 | nt | nt | nt | i | nt | nt
O=C(O)c1cc(N/N=C/c2ccc3c(c2)OCO3)ccc1Cl | 75 | i | i | nt | i | i
Nc1ncc(-c2ccccc2)n1CC1CCCO1 (configuration not stated) | 123.3 | nt | i | i | i | i
CCN(CC)CCCNc1cc(C)c(C#N)c2nc3ccccc3n12 | 122 | i | i | nt | i | i
CC1Cc2ccccc2N1C(=O)COc1cccc(-n2cnnn2)c1 (configuration not stated) | 130 | nt | i | i | i | i
CCCCOc1cccc(C=NNC(=O)c2csc(C)c2C)c1 | nt | nt | nt | i | nt | nt
O=C1CN(C(=O)NCC(=O)N[C@@H](Cc2ccccc2)C(=O)O)c2ccccc2N1 | nt | i | i | i | i | nt
SMILES | NSD2 inh | Casp6 inh | TDP2 absorb | UCH37 DUB inh | LEDGF integ inh | Alpha artifact
S=c1[nH]nc(-c2ccco2)n1N=C/C=C/c1ccco1 | nt | nt | nt | i | nt | nt
Nc1nonc1C(=O)NCCNC(=O)c1ccccc1F | 66.6 | nt | i | i | i | i
O=C1c2cc(CO)cc(O)c2C(=O)c2c(O[C@@H]3OC(CO)[C@@H](O)[C@@H](O)[C@@H]3O)cccc21 (some centres not stated) | nt | i | i | i | i | nt
CC1CCCN(S(=O)(=O)c2ccc(NC(=O)CN3CCN(C)CC3)cc2)C1 (configuration not stated) | 90 | nt | i | i | i | i
COc1ccc(OCC(=O)NNc2c3ccccc3nc3ccccc23)cc1 | 61 | nt | i | i | i | i
CC[n+]1c(/C=C/Nc2ccccc2)oc2ccccc21 | 80.7 | nt | i | i | i | i
CCCN(CCC)CCCNC(=S)Nc1ccc2nc(N3CCN(CC)CC3)cc(C)c2c1 | 69.7 | i | i | i | i | i
Cc1onc(-c2ccccc2)c1-c1ccnn1C(=O)NC(C)C | i | i | i | i | i | nt
Cc1nc2c(=O)[nH]c(=S)[nH]c2[nH]c1=O | 83.8 | 93.4 | i | i | 22.4 | i
COc1ccccc1/C=C\C=NNC(=O)c1ccco1 | nt | nt | nt | i | nt | nt
Cc1cccc(C)c1OCc1nc2ccccc2c(=O)n1N=Cc1c[nH]c2ccccc12 | nt | nt | nt | i | nt | nt
Cc1cc(C(C)(C)C)nc2[nH]n(-c3ccccc3)c(=O)c12 | i | nt | i | i | i | nt
Cc1cc(C(=O)NN=C/C(Cl)=C/c2ccccc2)c(C)o1 | nt | nt | nt | i | nt | nt
CCCC(=O)NC(c1cccs1)c1cc([N+](=O)[O-])c2cccnc2c1O (configuration not stated) | i | i | i | i | i | nt
CCN(CC)C(=O)C1CCCN(Cc2ccc(OC)c(C)c2C)C1 (configuration not stated) | 53 | i | i | i | i | i
CC1=NN(c2ccc(S(=O)(=O)O)cc2Cl)C(=O)C1 | 71 | 47 | i | i | i | i
CCCc1cc(CN2CCOCC2)c(O)c(CN2CCOCC2)c1O | i | i | i | nt | i | nt
CCOc1ccccc1N(CC(=O)NCCc1ccc(OC)c(OC)c1)S(=O)(=O)c1ccccc1 | 54.8 | i | i | i | i | i
O=C(c1ccc(Br)c([N+](=O)[O-])c1)N1CCN(Cc2ccccc2)CC1 | i | i | i | i | i | nt
Nc1nc2ccccc2n1N=Cc1cccnc1 | nt | nt | nt | i | nt | nt
O=C(c1ccc(N2CCOCC2)c([N+](=O)[O-])c1)N1CCN(Cc2ccccc2)CC1 | 119.7 | i | i | i | i | i
CCCn1c2c(c(O)c(C(=O)NCCCN(CC)CC)c1=O)CCCC2 | 58.9 | nt | i | i | i | i
O=C1/C(=C/c2ccc(O)c(O)c2)SC(=S)N1Nc1ccccc1 | 88.1 | nt | nt | i | nt | 2.35µM
OCC(CO)(CO)N=Cc1c(O)ccc2ccccc12 | i | nt | i | i | i | nt
COc1cc(C=NNC(=O)c2ccncc2)ccc1OC(=O)c1ccc([N+](=O)[O-])cc1 | nt | nt | nt | i | nt | nt
SMILES | NSD2 inh | Casp6 inh | TDP2 absorb | UCH37 DUB inh | LEDGF integ inh | Alpha artifact
CCc1ccc(-c2cc(C)no2)cc1S(=O)(=O)N1CCN(c2ccc(F)cc2)CC1 | 50.3 | i | i | i | i | i
COc1ccc(OCCSc2nnc(CCNC(=O)c3ccc(Cl)c(Cl)c3)n2C)cc1 | 59.1 | i | i | i | i | i
CC1=NN(c2ccccc2)C(=O)/C1=C/N(C)C | 70.8 | i | i | i | i | i
C[C@@H]1CN(S(=O)(=O)C(C)(C)C)[C@@H](CCO)/C1=C\c1ccccc1 | nt | i | i | i | i | nt
Cc1c(C(=O)c2no[n+]([O-])c2C(=O)c2cnn(C)c2C)cnn1C | 66.4 | nt | i | i | i | i
CCOC(=O)c1c(NC(=O)COC)sc2c1CCCC2 | 57.1 | nt | i | i | i | i
O=C(O)Cc1sc(NC2CCCCC2)nc1-c1ccc(Cl)cc1 | 99.0 | i | i | i | i | i
CCOc1ccc(NC(=O)CSc2nnc(C34CC5CC(CC(C5)C3)C4)n2C)cc1 | 68.8 | nt | i | i | i | i
ON=Cc1cc2ccccc2n1Cc1ccccc1F | nt | nt | nt | i | nt | nt
